Data published in ChEMBL document CHEMBL1921716, “Discovery of N-[2-hydroxy-6-(4-methoxybenzamido)phenyl]-4- (4-methyl-1,4-diazepan-1-yl)benzamide (darexaban, YM150) as a potent and orally available factor Xa inhibitor” (J Med Chem, 2011).

Tests used:
Coagulation factor X [1] = target: T1, Coagulation factor X (Homo sapiens, UniProt P00742); experiment: Inhibition of human factor 10A using chromogenic substrate S2222 by absorbance measurement at 405 nm
Plasma [2] = experiment: Anticoagulant activity in mouse plasma assessed as concentration required to double the clotting time by coagulometric analysis; type: functional
In short: (§1)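 Citrated blood was spun at 3000 rpm for 10 min to give platelet-poor plasma, stored at −40 °C. Prothrombin time was read on a coagulometer at 37 °C with thromboplastin and compared with a distilled-water control. CT2 (concentration doubling clotting time) was estimated from each concentration–response curve. Each measurement was done three times and reported as the mean.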

Mus musculus [3] = experiment: Anticoagulant activity in mouse assessed as prothrombin time at 100 mg/kg, po measured after 0.5 hrs by coagulometric analysis relative to control; type: functional, ICR
Mus musculus [4] = experiment: Anticoagulant activity in mouse assessed as prothrombin time at 100 mg/kg, po measured after 2 hrs by coagulometric analysis relative to control; type: functional, ICR
[5] = Effective permeability of the compound after 2 hrs by PAMPA at pH 6.5; type: ADME; details: read-out: Peff
In short: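 Compound from a 10 mM DMSO stock was diluted to a final concentration of about 50 μM in buffer containing 10% DMSO. Donor was pH 6.5 and acceptor pH 7.4, separated by a filter coated with 20% lecithin in dodecane. Plates were incubated 2 h at 25 °C in saturated humidity. Both compartments were quantified by UV at 270–400 nm against standards, with mass balance, to give Pe (n = 2).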

[6] = Intrinsic clearance in CD1 mouse liver microsomes assessed as compound remaining at 0.2 uM after 30 mins; type: ADME, Microsome
Plasma [7] = experiment: Anticoagulant activity in human plasma assessed as concentration required to double the clotting time by coagulometric analysis; type: functional
In short: as §1

Coagulation factor X [8] = target: T1, Coagulation factor X; experiment: Inhibition of human factor 10A using chromogenic substrate S2222 by dixon plot analysis
In short: (§2)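 Human enzymes were used at final concentrations of 4.2 mU/mL FXa, 0.20 U/mL thrombin, 1.0 U/mL trypsin and 1.7 mU/mL plasma kallikrein. Substrates were S-2222 (FXa, trypsin), S-2238 (thrombin) and S-2302 (kallikrein). Reactions were started by adding enzyme, and hydrolysis was followed at 405 nm at 37 °C. Mode of inhibition came from Lineweaver–Burk plots and Ki from Dixon plots at several substrate concentrations. Values are means of four determinations.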

Trypsin = Trypsin (Homo sapiens, UniProt P07477+P07478+P35030); experiment: Inhibition of human trypsin using chromogenic substrate S2222 by dixon plot analysis plot; type: protein assay
In short: as §2

Prothrombin = Prothrombin (Homo sapiens, UniProt P00734); experiment: Inhibition of human thrombin using chromogenic substrate S2238 by dixon plot analysis
In short: as §2

Plasma kallikrein = Plasma kallikrein (Homo sapiens, UniProt P03952); experiment: Inhibition of human plasma kallikrein using chromogenic substrate S2302 by dixon plot analysis
In short: as §2

Rattus norvegicus [9] = experiment: Tmax in F344/DuCrlCrlj rat at 100 mg/kg, po assessed as 3-[(4-methoxybenzoyl)amino]-2-{[4-(4-methyl-1,4-diazepan- 1-yl)benzoyl]amino}phenyl beta-D-glucopyranosiduronic acid level after 24 hrs by LC-MS/MS analysis; type: ADME, organism-based; design: dose 100 mg/kg, route oral; details: in vivo
In short: (§3)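 Male F344/DuCrlCrlj rats, 6 weeks old and nonfasted, received a single oral dose of 100 mg/kg as the monomaleate salt suspended in 0.5% methylcellulose, dose given as free form. Three rats per time point were bled at 0.5, 1, 2, 4, 8 and 24 h. Plasma was deproteinized with acetonitrile containing internal standards, and parent and glucuronide were measured by LC-MS/MS.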

Rattus norvegicus [10] = experiment: Cmax in F344/DuCrlCrlj rat at 100 mg/kg, po assessed as 3-[(4-methoxybenzoyl)amino]-2-{[4-(4-methyl-1,4-diazepan- 1-yl)benzoyl]amino}phenyl beta-D-glucopyranosiduronic acid level after 24 hrs by LC-MS/MS analysis; type: ADME, organism-based; design: dose 100 mg/kg, route oral; details: in vivo
In short: as §3

Rattus norvegicus [11] = experiment: AUC (0 to 24 hrs) in F344/DuCrlCrlj rat at 100 mg/kg, po assessed as 3-[(4-methoxybenzoyl)amino]-2-{[4-(4-methyl-1,4-diazepan- 1-yl)benzoyl]amino}phenyl beta-D-glucopyranosiduronic acid level after 24 hrs by LC-MS/MS analysis; type: ADME, organism-based, Plasma; design: time < 24 hr, dose 100 mg/kg, route oral; details: in vivo
In short: as §3

[12] = Tmax in F344/DuCrlCrlj rat at 100 mg/kg, po; type: ADME, organism-based; design: dose 100 mg/kg, route oral; details: in vivo
In short: as §3

[13] = Cmax in F344/DuCrlCrlj rat at 100 mg/kg, po; type: ADME, organism-based; design: dose 100 mg/kg, route oral; details: in vivo
In short: as §3

[14] = AUC (0 to 24 hrs) in F344/DuCrlCrlj rat at 100 mg/kg, po; type: ADME, organism-based; design: time < 24 hr, dose 100 mg/kg, route oral; details: plasma
In short: as §3

T1 sequence (P00742 41-179 limits assumed): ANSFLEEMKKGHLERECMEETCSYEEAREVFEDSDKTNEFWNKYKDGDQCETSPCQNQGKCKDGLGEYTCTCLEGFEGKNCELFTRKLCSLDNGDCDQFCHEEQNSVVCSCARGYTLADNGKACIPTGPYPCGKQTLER
T1 sequence (P00742 235-488 limits assumed): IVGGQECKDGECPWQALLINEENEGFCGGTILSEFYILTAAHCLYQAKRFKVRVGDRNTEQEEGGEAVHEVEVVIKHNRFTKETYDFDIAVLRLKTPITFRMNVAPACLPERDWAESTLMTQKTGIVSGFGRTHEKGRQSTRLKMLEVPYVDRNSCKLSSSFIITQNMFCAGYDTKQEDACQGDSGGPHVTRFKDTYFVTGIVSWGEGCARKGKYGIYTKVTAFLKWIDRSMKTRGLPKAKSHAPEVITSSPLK
Plasma kallikrein, sequence (P03952 20-390 limits assumed): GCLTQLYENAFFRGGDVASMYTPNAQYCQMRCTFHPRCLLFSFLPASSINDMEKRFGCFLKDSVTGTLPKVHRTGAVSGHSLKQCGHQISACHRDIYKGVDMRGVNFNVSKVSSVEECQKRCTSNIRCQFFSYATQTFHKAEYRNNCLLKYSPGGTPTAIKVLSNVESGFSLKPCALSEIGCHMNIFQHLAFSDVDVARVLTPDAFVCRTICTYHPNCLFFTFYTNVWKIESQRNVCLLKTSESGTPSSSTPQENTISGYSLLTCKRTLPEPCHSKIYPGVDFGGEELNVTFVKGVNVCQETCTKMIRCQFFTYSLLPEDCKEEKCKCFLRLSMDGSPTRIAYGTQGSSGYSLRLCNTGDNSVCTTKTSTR
Plasma kallikrein, sequence (P03952 391-638 limits assumed): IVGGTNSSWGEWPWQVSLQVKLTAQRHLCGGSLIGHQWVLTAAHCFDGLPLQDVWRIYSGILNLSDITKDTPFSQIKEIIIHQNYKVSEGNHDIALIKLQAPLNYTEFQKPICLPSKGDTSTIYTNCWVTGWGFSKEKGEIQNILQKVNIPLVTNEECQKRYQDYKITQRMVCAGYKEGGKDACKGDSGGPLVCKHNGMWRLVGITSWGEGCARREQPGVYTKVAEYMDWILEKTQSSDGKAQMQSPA

| SMILES | IC50 (Coagulation factor X [1]) [nM] | CD (Plasma [2]) [µM] | fold change (FC) (Mus musculus [3]) | fold change (FC) (Mus musculus [4]) | also measured |
| --- | --- | --- | --- | --- | --- |
| COc1ccc(NC(=O)c2ccccc2NC(=O)c2ccc(N3CCCN(C)CC3)cc2)cc1 | 140 | 5.9 | 1.02 | 0.98 | – |
| COc1ccc(C(=O)Nc2cccc(OC)c2NC(=O)c2ccc(N3CCCN(C)CC3)cc2)cc1 | 62.6 | 3.7 | 1.5 | 1.32 | Papp at 2 h [5]: 47.5 ×10⁻⁶ cm/s; CLint scaled at 0.2 µM [6]: 2200 mL/min/kg |
| COc1ccc(C(=O)Nc2ccc(OC)cc2NC(=O)c2ccc(N3CCCN(C)CC3)cc2)cc1 | 73.4 | 7.5 | 1.35 | 1.38 | – |
| COc1ccc(C(=O)Nc2cc(OC)ccc2NC(=O)c2ccc(N3CCCN(C)CC3)cc2)cc1 | 118 | 7.1 | 1.25 | 1.34 | – |
| COc1ccc(C(=O)Nc2c(NC(=O)c3ccc(N4CCCN(C)CC4)cc3)cccc2OC)cc1 | 213 | 13 | – | – | – |
| COc1ccc(C(=O)Nc2cccc(C(=O)O)c2NC(=O)c2ccc(N3CCCN(C)CC3)cc2)cc1 | 99.2 | 9 | 1.05 | 1.08 | – |
| COc1ccc(C(=O)Nc2ccc(O)cc2NC(=O)c2ccc(N3CCCN(C)CC3)cc2)cc1 | 50.3 | 1.4 | 1.04 | 1 | Papp at 2 h [5]: < 0.3 ×10⁻⁶ cm/s; CLint scaled at 0.2 µM [6]: 1700 mL/min/kg |
| COc1ccc(C(=O)Nc2cc(O)ccc2NC(=O)c2ccc(N3CCCN(C)CC3)cc2)cc1 | 157 | 4.7 | 1.02 | 1.01 | – |
| CSc1ccc(C(=O)Nc2cccc(O)c2NC(=O)c2ccc(N3CCCN(C)CC3)cc2)cc1 | 1440 | – | – | – | – |
| CN1CCCN(c2ccc(C(=O)Nc3c(O)cccc3NC(=O)c3ccc(O)cc3)cc2)CC1 | 6140 | – | – | – | – |
| CN1CCCN(c2ccc(C(=O)Nc3c(O)cccc3NC(=O)c3ccc(Cl)s3)cc2)CC1 | 41.3 | 5.8 | 1.48 | 1.27 | – |
| CN1CCCN(c2ccc(C(=O)Nc3c(O)cccc3NC(=O)c3ccc(Br)s3)cc2)CC1 | 41.4 | 7.1 | 1.53 | 1.22 | – |
| COc1ccc(C(=O)Nc2cccc(O[C@@H]3O[C@H](C(=O)O)[C@@H](O)[C@H](O)[C@H]3O)c2NC(=O)c2ccc(N3CCCN(C)CC3)cc2)cc1 | 28.6 | 2.5 | – | – | CD (Plasma [7]): 0.95 µM; Ki (Coagulation factor X [8]): 20 nM; Ki (Trypsin): > 100 µM; Ki (Prothrombin): > 100 µM; Ki (Plasma kallikrein): 17 µM; Papp at 2 h [5]: < 0.2 ×10⁻⁶ cm/s; CLint scaled at 0.2 µM [6]: 90.6 mL/min/kg; Tmax (Rattus norvegicus [9]): 30 min; Cmax (Rattus norvegicus [10]): 9439.5 ng/mL; AUC (Rattus norvegicus [11]): 38539.2 ng·h/mL |
| COc1ccc(C(=O)Nc2cccc(O)c2NC(=O)c2ccc(N3CCCN(C)CC3)cc2)cc1.O=C(O)/C=C\C(=O)O | – | – | – | – | Tmax [12]: 2 h; Cmax [13]: 175 ng/mL; AUC(0-t) at 24 h [14]: 1290 ng·h/mL |
| COc1ccc(C(=O)Nc2cccc(O)c2NC(=O)c2ccc(N3CCCN(C)CC3)cc2)cc1 [DAREXABAN] | 54.6 | 4.1 | 3.49 | 2.09 | CD (Plasma [7]): 1.2 µM; Ki (Coagulation factor X [8]): 31 nM; Ki (Trypsin): > 100 µM; Ki (Prothrombin): > 100 µM; Ki (Plasma kallikrein): 11 µM; Papp at 2 h [5]: 30 ×10⁻⁶ cm/s; CLint scaled at 0.2 µM [6]: 1910 mL/min/kg |

More lines, main results first:

| IC50 (Coagulation factor X [1]) [nM] | SMILES | CD (Plasma [2]) [µM] | fold change (FC) (Mus musculus [3]) | fold change (FC) (Mus musculus [4]) | also measured |
| --- | --- | --- | --- | --- | --- |
| 4220 | COc1ccc(C(=O)Nc2ccccc2NC(=O)c2ccc(OC)cc2)cc1 | – | – | – | – |
| 6220 | COc1ccc(C(=O)Nc2ccc(OC)cc2NC(=O)c2ccc(OC)cc2)cc1 | – | – | – | – |
| 103 | COc1ccc(C(=O)Nc2ccccc2NC(=O)c2ccc(N3CCCN(C)CC3)cc2)cc1 | 2.8 | 1.38 | 1.39 | Papp at 2 h [5]: 42 ×10⁻⁶ cm/s; CLint scaled at 0.2 µM [6]: 2050 mL/min/kg |
| 539 | COc1ccc(C(=O)Nc2ccccc2C(=O)Nc2ccc(N3CCCN(C)CC3)cc2)cc1 | – | – | – | – |
| 31.1 | COc1ccc(C(=O)Nc2ccc(C(=O)O)cc2NC(=O)c2ccc(N3CCCN(C)CC3)cc2)cc1 | 1.7 | 1 | 1 | – |
| 155 | COc1ccc(C(=O)Nc2cccc(F)c2NC(=O)c2ccc(N3CCCN(C)CC3)cc2)cc1 | 4.3 | 1.43 | 1.22 | – |
| 123 | COc1ccc(C(=O)Nc2cccc(OCC(=O)O)c2NC(=O)c2ccc(N3CCCN(C)CC3)cc2)cc1 | 2.8 | 0.99 | 0.98 | – |
| 106 | COc1ccc(C(=O)Nc2cccc(OCCO)c2NC(=O)c2ccc(N3CCCN(C)CC3)cc2)cc1 | 3 | 1.36 | 1.31 | – |
| 349 | CN1CCCN(c2ccc(C(=O)Nc3c(O)cccc3NC(=O)c3ccc(F)cc3)cc2)CC1 | – | – | – | – |
| 64.2 | CN1CCCN(c2ccc(C(=O)Nc3c(O)cccc3NC(=O)c3ccc(Cl)cc3)cc2)CC1 | 5.3 | 1.42 | 1.32 | – |
| 59.8 | CN1CCCN(c2ccc(C(=O)Nc3c(O)cccc3NC(=O)c3ccc(Br)cc3)cc2)CC1 | 6.7 | 1.41 | 1.62 | – |
| 86.1 | COc1ccc(C(=O)Nc2cccc(O)c2NC(=O)c2ccc(N3CCCN(C)CC3)cc2)s1 | 3.8 | 2.17 | 1.9 | – |
